Reference: ChEMBL document CHEMBL4014306, “Pyrazolopyrimidines as Potent Stimulators for Transient Receptor Potential Canonical 3/6/7 Channels” (J Med Chem, 2017)
The source made the active and inactive calls. No cut-off for these calls is given here.

Legend:
Type in all cases: cell-based
[1] = target: T1, Short transient receptor potential channel 6 (Mus musculus) (UniProt Q61143); test: Agonist activity at mouse TRPC6 expressed in HEK293 cells co-expressing Gq11-PLCbeta fused M5 receptor assessed as increase in intracellular calcium level measured for 2.5 mins by Fluo-8-AM dye-based fluorescence assay
T1 sequence (whole entry): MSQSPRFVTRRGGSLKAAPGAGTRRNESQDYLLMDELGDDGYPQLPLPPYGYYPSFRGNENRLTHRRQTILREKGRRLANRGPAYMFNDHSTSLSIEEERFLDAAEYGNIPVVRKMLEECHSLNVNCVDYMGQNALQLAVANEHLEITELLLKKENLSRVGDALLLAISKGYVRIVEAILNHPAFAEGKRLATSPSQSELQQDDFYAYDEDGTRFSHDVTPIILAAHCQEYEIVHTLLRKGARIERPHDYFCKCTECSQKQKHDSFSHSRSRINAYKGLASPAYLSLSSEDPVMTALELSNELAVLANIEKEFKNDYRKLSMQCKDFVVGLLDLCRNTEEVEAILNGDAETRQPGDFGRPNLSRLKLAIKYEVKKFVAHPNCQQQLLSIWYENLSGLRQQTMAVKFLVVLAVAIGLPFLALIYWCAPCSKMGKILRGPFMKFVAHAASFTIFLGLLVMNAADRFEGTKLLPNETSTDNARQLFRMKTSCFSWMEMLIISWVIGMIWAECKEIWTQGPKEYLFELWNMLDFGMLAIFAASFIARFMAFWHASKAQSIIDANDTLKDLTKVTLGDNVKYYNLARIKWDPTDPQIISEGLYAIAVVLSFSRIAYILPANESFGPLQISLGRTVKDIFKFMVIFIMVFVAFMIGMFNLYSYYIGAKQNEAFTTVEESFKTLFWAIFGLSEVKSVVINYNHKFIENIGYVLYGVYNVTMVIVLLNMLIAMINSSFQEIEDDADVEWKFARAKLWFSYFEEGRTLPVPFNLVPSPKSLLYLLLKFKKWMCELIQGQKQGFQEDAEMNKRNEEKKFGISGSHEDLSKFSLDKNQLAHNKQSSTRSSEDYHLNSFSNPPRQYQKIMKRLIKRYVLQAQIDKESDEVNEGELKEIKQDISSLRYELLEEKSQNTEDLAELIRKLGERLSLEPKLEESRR

[2] = target: T2, Short transient receptor potential channel 7 (Homo sapiens) (UniProt Q9HCX4); test: Agonist activity at human TRPC7 expressed in HEK293 cells assessed as increase in membrane depolarization measured for 2.5 mins in presence of 2 mM Ca2+ by FLIPR membrane potential dye-based fluorescence assay
T2 sequence (whole entry): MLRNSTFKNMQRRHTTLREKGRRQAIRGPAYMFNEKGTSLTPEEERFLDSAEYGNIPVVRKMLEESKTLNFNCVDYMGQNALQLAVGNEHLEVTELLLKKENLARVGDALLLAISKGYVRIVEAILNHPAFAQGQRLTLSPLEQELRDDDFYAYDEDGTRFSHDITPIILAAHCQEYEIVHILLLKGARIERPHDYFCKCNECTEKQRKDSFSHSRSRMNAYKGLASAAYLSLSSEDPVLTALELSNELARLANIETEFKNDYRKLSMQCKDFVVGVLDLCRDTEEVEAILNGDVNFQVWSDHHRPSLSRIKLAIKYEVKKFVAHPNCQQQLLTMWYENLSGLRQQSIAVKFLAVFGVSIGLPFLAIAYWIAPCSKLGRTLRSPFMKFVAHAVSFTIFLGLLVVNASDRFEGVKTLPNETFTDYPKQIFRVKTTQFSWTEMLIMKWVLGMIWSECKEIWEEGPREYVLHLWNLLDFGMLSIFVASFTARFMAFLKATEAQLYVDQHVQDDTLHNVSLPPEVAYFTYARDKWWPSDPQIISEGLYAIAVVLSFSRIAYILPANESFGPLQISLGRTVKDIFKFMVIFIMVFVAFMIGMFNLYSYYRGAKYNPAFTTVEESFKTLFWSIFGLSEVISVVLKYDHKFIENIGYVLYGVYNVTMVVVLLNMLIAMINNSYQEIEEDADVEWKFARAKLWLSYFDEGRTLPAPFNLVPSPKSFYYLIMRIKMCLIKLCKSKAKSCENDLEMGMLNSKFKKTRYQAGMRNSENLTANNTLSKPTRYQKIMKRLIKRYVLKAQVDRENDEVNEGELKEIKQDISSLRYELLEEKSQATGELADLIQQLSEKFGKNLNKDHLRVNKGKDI

[3] = tested on: HEK293; test: Induction of intracellular calcium level in HEK293 cells at 30 uM measured for 2.5 mins by Fluo-4-AM dye based FLIPR assay; conditions: human, hek293, 2.5 min
[4] = target: T2, Short transient receptor potential channel 7 (Homo sapiens); test: Antagonist activity at human TRPC7 receptor expressed in HEK293 cells assessed as channel desensitization up to 30 uM in presence of 0.1 mM Ca2+ by whole cell patch-clamp method
Summary of the method: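 Whole-cell clamp of TRPC6/M5 or TRPC7 HEK293 cells with 0.1 mM Ca2+ bath and 400 nM free Ca2+ pipette. Ramps +100 to −100 mV every 1 s. Increasing concentrations given consecutively by perfusion (TRPC6 highest 20–100 μM; TRPC7 up to 30 μM). Currents at positive and negative potentials followed for desensitization.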

SMILES: CCOC(=O)N1CCC(c2cc(O)n3nc(C)c(-c4ccc(F)cc4)c3n2)CC1
- Activity [1]: Dose-dependent effect
- Activity [2]: Active
- Activity [3]: Non-Toxic
- inhibition [4]: Active
